Source: ChEMBL document CHEMBL4368918, “Structure-Based Design of Inhibitors Selective for Human Proteasome β2c or β2i Subunits” (J Med Chem, 2019)
Calls of active or inactive are those of the source. The rule behind the calls is not given here.

Tests used:
[1] = biological target: T1, Proteasome subunit beta type-8 (Homo sapiens, UniProt P28062); test: Inhibition of 20S immunoproteasome beta 5 in human RPMI8226 cell lysates after 1 hr by coomassie brilliant blue staining-based fluorescence assay; assay type: subcellular, Lysate
T1 sequence (P28062 whole entry): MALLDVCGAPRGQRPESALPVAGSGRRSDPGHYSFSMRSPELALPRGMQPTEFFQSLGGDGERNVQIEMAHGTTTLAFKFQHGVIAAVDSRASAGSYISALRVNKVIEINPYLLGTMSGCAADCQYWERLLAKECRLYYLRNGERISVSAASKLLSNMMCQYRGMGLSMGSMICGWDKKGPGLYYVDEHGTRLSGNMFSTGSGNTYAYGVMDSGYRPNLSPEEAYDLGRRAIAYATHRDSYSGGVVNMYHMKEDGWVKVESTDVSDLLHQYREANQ
In short: (§1)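 Living RPMI-8226 cells were grown in RPMI-1640 with 10% FCS. Cells at (5–8)×10⁵ cells/mL were exposed to inhibitor for 1 h at 37 °C, washed in PBS and lysed on ice for 1 h in digitonin/ATP buffer. Residual activity was read by cocktail-ABP labeling, SDS-PAGE and fluorescence densitometry relative to mock, with Coomassie staining correcting for loading. IC50 came from three independent experiments.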

[2] = biological target: Proteasome Macropain subunit (Homo sapiens) (UniProt P49721); test: Inhibition of Morp-Ala-Tyr(O-C2H4-BODIPY(FL))-1-DecAla-EK binding to 20S constitutive proteasome beta 2 in human Raji cell lysates at 0.3 uM in presence of 3-probe mixture by competitive ABPP assay; assay type: subcellular; conditions: Lysate
[3] = biological target: T2, Proteasome subunit beta type-10 (Homo sapiens, UniProt P40306); test: Inhibition of 20S immunoproteasome beta 2 in human Raji cell lysates after 1 hr by competitive ABPP assay; assay type: subcellular, Lysate
T2 sequence (P40306 whole entry): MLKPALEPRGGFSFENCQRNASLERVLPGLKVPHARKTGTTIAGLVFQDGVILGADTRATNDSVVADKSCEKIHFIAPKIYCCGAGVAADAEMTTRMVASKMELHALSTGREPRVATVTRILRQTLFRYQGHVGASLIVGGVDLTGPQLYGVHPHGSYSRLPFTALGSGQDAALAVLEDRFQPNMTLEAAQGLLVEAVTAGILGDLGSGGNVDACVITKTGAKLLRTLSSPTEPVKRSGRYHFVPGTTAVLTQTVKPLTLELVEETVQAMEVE

[4] = biological target: T3, Proteasome subunit beta type-10 (Homo sapiens) (UniProt P40306); test: Inhibition of Morp-Ala-Tyr(O-C2H4-BODIPY(FL))-1-DecAla-EK binding to 20S immunoproteasome beta 2 in human Raji cell lysates at 0.3 uM in presence of 3-probe mixture by competitive ABPP assay; assay type: subcellular; conditions: Lysate
T3 sequence (whole entry): T2 sequence (P40306 whole entry)

[5] = biological target: T2, Proteasome subunit beta type-10; test: Inhibition of 20S immunoproteasome beta 2 (unknown origin) by cell based ABPP assay
In short: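 Living RPMI-8226 cells, (5–8) ×10^5 cells/mL, exposed to inhibitor 1 h at 37 °C, washed, lysed in digitonin buffer 1 h on ice; residual activity labelled with cocktail ABPs, SDS-PAGE in-gel fluorescence, bands divided by mock, Coomassie staining to correct loading. IC50 from mean of three independent experiments.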

[6] = biological target: T2, Proteasome subunit beta type-10; test: Inhibition of 20S immunoproteasome beta 2 in human RPMI8226 cell lysates after 1 hr by coomassie brilliant blue staining-based fluorescence assay; assay type: subcellular, Lysate
[7] = biological target: T3, Proteasome subunit beta type-10 (Homo sapiens); test: Inhibition of Morp-Ala-Tyr(O-C2H4-BODIPY(FL))-1-DecAla-EK binding to immunoproteasome beta 2 in human Raji cell lysates at 0.3 uM by competitive ABPP assay; assay type: subcellular; conditions: Lysate
In short: (§2)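 Raji lysate was preincubated with inhibitor, then labeled with the BODIPY(FL) probe alone. β2i labeling was read by in-gel fluorescence at Cy2 settings after SDS-PAGE.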

[8] = biological target: T4, Proteasome subunit beta type-9 (Homo sapiens, UniProt P28065); test: Inhibition of 20S immunoproteasome beta 1 in human Raji cell lysates after 1 hr by competitive ABPP assay; assay type: subcellular, Lysate
T4 sequence (P28065 whole entry): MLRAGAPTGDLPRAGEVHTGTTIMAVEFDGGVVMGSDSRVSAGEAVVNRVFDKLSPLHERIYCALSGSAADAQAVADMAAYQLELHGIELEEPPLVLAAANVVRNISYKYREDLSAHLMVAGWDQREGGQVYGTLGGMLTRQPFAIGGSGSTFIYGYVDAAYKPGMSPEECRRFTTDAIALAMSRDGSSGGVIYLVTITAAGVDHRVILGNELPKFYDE
In short: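 Raji cells were sonicated in 3 volumes of Tris pH 7.5 lysis buffer containing DTT, MgCl₂, sucrose, 2 mM ATP and 0.05% digitonin. Lysate (5 μg protein, in buffer with 2 mM ATP and glycerol) was preincubated with inhibitor for 1 h at 37 °C, then with a cocktail of three fluorescent ABPs for 1 h. […] In-gel fluorescence densitometry was normalized to mock. IC50 came from the mean of three experiments.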

[9] = biological target: T5, Proteasome Macropain subunit MB1 (Homo sapiens, UniProt P28074); test: Inhibition of 20S constitutive proteasome beta 5 chymotrypsin-like activity in human RPMI8226 cell lysates after 1 hr by coomassie brilliant blue staining-based fluorescence assay; assay type: subcellular, Lysate
T5 sequence (P28074 whole entry): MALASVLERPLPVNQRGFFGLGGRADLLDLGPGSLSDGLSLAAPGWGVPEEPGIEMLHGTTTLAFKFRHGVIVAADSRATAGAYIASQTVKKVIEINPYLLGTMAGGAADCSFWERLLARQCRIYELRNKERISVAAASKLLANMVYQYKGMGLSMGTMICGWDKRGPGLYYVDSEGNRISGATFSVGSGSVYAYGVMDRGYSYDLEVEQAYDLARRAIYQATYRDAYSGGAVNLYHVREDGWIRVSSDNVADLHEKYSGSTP
In short: as §1, with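 “Cells” for “Living RPMI-8226 cells were grown in RPMI-1640 with 10% FCS. Cells”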

[10] = biological target: T3, Proteasome subunit beta type-10 (Homo sapiens); test: Inhibition of Morp-Ala-Tyr(O-C2H4-BODIPY(FL))-1-DecAla-EK binding to immunoproteasome beta 2 in human Raji cell lysates at 0.1 uM by competitive ABPP assay; assay type: subcellular; conditions: Lysate; in short: as §2
[11] = biological target: Proteasome Macropain subunit (Homo sapiens) (UniProt P49721); conditions: Raji, Lysate, 1 uM
[12] = biological target: T1, Proteasome subunit beta type-8; test: Inhibition of 20S immunoproteasome beta 5 in human Raji cell lysates after 1 hr by competitive ABPP assay; assay type: subcellular, Lysate
[13] = biological target: T3, Proteasome subunit beta type-10 (Homo sapiens); test: Inhibition of Morp-Ala-Tyr(O-C2H4-BODIPY(FL))-1-DecAla-EK binding to 20S immunoproteasome beta 2 in human Raji cell lysates at 1 uM in presence of 3-probe mixture by competitive ABPP assay; assay type: subcellular; conditions: Lysate
[14] = biological target: T4, Proteasome subunit beta type-9; test: Inhibition of 20S immunoproteasome beta 1 in human RPMI8226 cell lysates after 1 hr by coomassie brilliant blue staining-based fluorescence assay; assay type: subcellular, Lysate; in short: as §1

Row | SMILES | IC50 [1] [µM] | inhibition [2] | IC50 [3] [µM] | inhibition [4] | IC50 [5] [µM] | IC50 [6] [µM] | inhibition [7] | IC50 [8] [µM] | IC50 [9] [µM] | inhibition [10] | inhibition [11] | IC50 [12] [µM] | inhibition [13] | IC50 [14] [µM]
1 | CC(C)C[C@H](NC(=O)[C@H](Cc1ccccc1)N=[N+]=[N-])C(=O)N[C@@H](C)C(=O)N[C@H](/C=C/S(C)(=O)=O)Cc1ccc(CN)cc1 | > 10 | Active | 0.14 | Active | 0.325 | > 10 | Active | > 100 | > 10 |  |  |  |  | 
2 | CC(C)C[C@H](NC(=O)[C@H](Cc1ccccc1)N=[N+]=[N-])C(=O)N[C@@H](CC(C)C)C(=O)N[C@H](/C=C/S(C)(=O)=O)Cc1ccc(CN)cc1 | > 10 |  | 0.02 |  |  | 0.41 |  |  |  | Active | Active | 1.17 | Active | > 10
